Reference: ChEMBL document CHEMBL4665627 (Eur J Med Chem, 2019)
Values after ≈ are worked out from the molar mass of the structure shown.

Assays:
Acinetobacter baumannii = experiment: Antibacterial activity against Acinetobacter baumannii assessed as inhibition of bacterial growth after 24 hrs by CLSI protocol based two fold serial dilution method; type: functional
Procedure, shortened: (§1)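 Two-fold serial broth dilution in 96-well plates following CLSI; MIC (mM) taken as the lowest concentration giving complete growth inhibition; MIC values from three independent experiments.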

Staphylococcus aureus [1] = experiment: Antibacterial activity against Staphylococcus aureus assessed as inhibition of bacterial growth after 24 hrs by CLSI protocol based two fold serial dilution method; type: functional; procedure, shortened: as §1
Staphylococcus aureus [2] = experiment: Antibacterial activity against methicillin-resistant Staphylococcus aureus N315 assessed as inhibition of bacterial growth after 24 hrs by CLSI protocol based two fold serial dilution method; type: functional
Staphylococcus aureus [3] = experiment: Antibacterial activity against Staphylococcus aureus ATCC 25923 assessed as inhibition of bacterial growth after 24 hrs by CLSI protocol based two fold serial dilution method; type: functional; procedure, shortened: as §1
Klebsiella pneumoniae = experiment: Antibacterial activity against Klebsiella pneumoniae assessed as inhibition of bacterial growth after 24 hrs by CLSI protocol based two fold serial dilution method; type: functional; procedure, shortened: as §1
Candida parapsilosis = experiment: Antifungal activity against Candida parapsilosis ATCC 22019 assessed as inhibition of fungal growth after 24 hrs by CLSI protocol based two fold serial dilution method; type: functional; conditions: Lodderomyces parapsilosis; procedure, shortened: as §1
Saccharomyces cerevisiae = experiment: Inhibition of Saccharomyces cerevisiae CGMCC 2.145 chitin synthase at 300 ug/ml using GlcNAc and UDP-GlcNAc as substrate incubated for 60 mins by microplate reader analysis relative to control; conditions: dose 300.0 µg/ml
Procedure, shortened: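 Chitin synthase inhibition ratio measured at 300 µg/mL test compound, relative to untreated control.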

Escherichia coli [4] = experiment: Antibacterial activity against Escherichia coli assessed as inhibition of bacterial growth after 24 hrs by CLSI protocol based two fold serial dilution method; type: functional; procedure, shortened: as §1
Candida albicans [5] = experiment: Antifungal activity against Candida albicans assessed as inhibition of fungal growth after 24 hrs by CLSI protocol based two fold serial dilution method; type: functional; procedure, shortened: as §1
Aspergillus fumigatus = experiment: Antifungal activity against Aspergillus fumigatus assessed as inhibition of fungal growth after 24 hrs by CLSI protocol based two fold serial dilution method; type: functional; procedure, shortened: as §1
Pseudomonas aeruginosa [6] = experiment: Antibacterial activity against Pseudomonas aeruginosa assessed as inhibition of bacterial growth after 24 hrs by CLSI protocol based two fold serial dilution method; type: functional; procedure, shortened: as §1
Pseudomonas aeruginosa [7] = experiment: Antibacterial activity against Pseudomonas aeruginosa ATCC 27853 assessed as inhibition of bacterial growth after 24 hrs by CLSI protocol based two fold serial dilution method; type: functional; procedure, shortened: as §1
Staphylococcus aureus [8] = experiment: Antibacterial activity against Staphylococcus aureus ATCC 29213 assessed as inhibition of bacterial growth after 24 hrs by CLSI protocol based two fold serial dilution method; type: functional
Candida tropicalis = experiment: Antifungal activity against Candida tropicalis assessed as inhibition of fungal growth after 24 hrs by CLSI protocol based two fold serial dilution method; type: functional; procedure, shortened: as §1
Candida albicans [9] = experiment: Antifungal activity against Candida albicans ATCC 90023 assessed as inhibition of fungal growth after 24 hrs by CLSI protocol based two fold serial dilution method; type: functional; procedure, shortened: as §1
Enterococcus faecalis = experiment: Antibacterial activity against Enterococcus faecalis assessed as inhibition of bacterial growth after 24 hrs by CLSI protocol based two fold serial dilution method; type: functional; procedure, shortened: as §1
Escherichia coli [10] = experiment: Antibacterial activity against Escherichia coli ATCC 25922 assessed as inhibition of bacterial growth after 24 hrs by CLSI protocol based two fold serial dilution method; type: functional; procedure, shortened: as §1

Row | Compound | MIC (Acinetobacter baumannii) [µM] | MIC (Staphylococcus aureus [1]) [µM] | MIC (Staphylococcus aureus [2]) [µM] | MIC (Staphylococcus aureus [3]) [µM] | MIC (Klebsiella pneumoniae) [µM] | MIC (Candida parapsilosis) [µM] | inhibition (Saccharomyces cerevisiae) [%] | MIC (Escherichia coli [4]) [µM] | MIC (Candida albicans [5]) [µM] | MIC (Aspergillus fumigatus) [µM] | MIC (Pseudomonas aeruginosa [6]) [µM] | MIC (Pseudomonas aeruginosa [7]) [µM] | MIC (Staphylococcus aureus [8]) [µM] | MIC (Candida tropicalis) [µM] | MIC (Candida albicans [9]) [µM] | MIC (Enterococcus faecalis) [µM] | MIC (Escherichia coli [10]) [µM]
1 | CCN(CC)C(=O)CN1CCN(c2cc3c(cc2F)c(=O)c(-c2csc(N)n2)cn3CC)CC1 | 16 (≈ 7.79 µg/mL) | 137 (≈ 66.7 µg/mL) | 66 (≈ 32.1 µg/mL) | 16 (≈ 7.79 µg/mL) | 263 (≈ 128 µg/mL) | 132 (≈ 64.2 µg/mL) | 49.1 | 66 (≈ 32.1 µg/mL) | 66 (≈ 32.1 µg/mL) | 66 (≈ 32.1 µg/mL) | 132 (≈ 64.2 µg/mL) | 132 (≈ 64.2 µg/mL) | 66 (≈ 32.1 µg/mL) | 132 (≈ 64.2 µg/mL) | 66 (≈ 32.1 µg/mL) | 132 (≈ 64.2 µg/mL) | 66 (≈ 32.1 µg/mL)
2 | CCCCN1CCN(c2cc3c(cc2F)c(=O)c(-c2csc(N)n2)cn3CC)CC1 | 19 (≈ 8.16 µg/mL) | 75 (≈ 32.2 µg/mL) | 149 (≈ 64 µg/mL) | 9 (≈ 3.87 µg/mL) | 5 (≈ 2.15 µg/mL) | 19 (≈ 8.16 µg/mL) | 41.4 | 149 (≈ 64 µg/mL) | 149 (≈ 64 µg/mL) | 9 (≈ 3.87 µg/mL) | 298 (≈ 128 µg/mL) | 75 (≈ 32.2 µg/mL) | 19 (≈ 8.16 µg/mL) | 9 (≈ 3.87 µg/mL) | 149 (≈ 64 µg/mL) | 75 (≈ 32.2 µg/mL) | 37 (≈ 15.9 µg/mL)
3 | CCOC(=O)CN1CCN(c2cc3c(cc2F)c(=O)c(-c2csc(N)n2)cn3CC)CC1 | 35 (≈ 16.1 µg/mL) | 70 (≈ 32.2 µg/mL) | 139 (≈ 63.9 µg/mL) | 17 (≈ 7.81 µg/mL) | 139 (≈ 63.9 µg/mL) | 279 (≈ 128 µg/mL) | – | 279 (≈ 128 µg/mL) | 70 (≈ 32.2 µg/mL) | 558 (≈ 256 µg/mL) | 139 (≈ 63.9 µg/mL) | 70 (≈ 32.2 µg/mL) | 139 (≈ 63.9 µg/mL) | 139 (≈ 63.9 µg/mL) | 70 (≈ 32.2 µg/mL) | 279 (≈ 128 µg/mL) | 558 (≈ 256 µg/mL)
4 | CCn1cc(-c2csc(N)n2)c(=O)c2cc(F)c(N3CCN(CC(C)O)CC3)cc21 (stereo unspecified) | 19 (≈ 8.2 µg/mL) | 37 (≈ 16 µg/mL) | 148 (≈ 63.9 µg/mL) | 148 (≈ 63.9 µg/mL) | 9 (≈ 3.88 µg/mL) | 148 (≈ 63.9 µg/mL) | – | 594 (≈ 256 µg/mL) | 148 (≈ 63.9 µg/mL) | 37 (≈ 16 µg/mL) | 148 (≈ 63.9 µg/mL) | 5 (≈ 2.16 µg/mL) | 148 (≈ 63.9 µg/mL) | 297 (≈ 128 µg/mL) | 148 (≈ 63.9 µg/mL) | 297 (≈ 128 µg/mL) | 37 (≈ 16 µg/mL)
5 | CCn1cc(-c2csc(N)n2)c(=O)c2cc(N3CCN(CC(C)=O)CC3)c(Cl)cc21 | 288 (≈ 128 µg/mL) | 144 (≈ 64.2 µg/mL) | 72 (≈ 32.1 µg/mL) | 288 (≈ 128 µg/mL) | 72 (≈ 32.1 µg/mL) | 288 (≈ 128 µg/mL) | – | 1150 (≈ 513 µg/mL) | 575 (≈ 256 µg/mL) | 575 (≈ 256 µg/mL) | 288 (≈ 128 µg/mL) | 36 (≈ 16.1 µg/mL) | 575 (≈ 256 µg/mL) | 288 (≈ 128 µg/mL) | 144 (≈ 64.2 µg/mL) | 288 (≈ 128 µg/mL) | 288 (≈ 128 µg/mL)
6 | CCn1cc(-c2csc(N)n2)c(=O)c2cc(F)c(N3CCN(Cc4ccc(F)cc4)CC3)cc21 | 266 (≈ 128 µg/mL) | 133 (≈ 64 µg/mL) | 67 (≈ 32.3 µg/mL) | 133 (≈ 64 µg/mL) | 266 (≈ 128 µg/mL) | 67 (≈ 32.3 µg/mL) | – | 67 (≈ 32.3 µg/mL) | 133 (≈ 64 µg/mL) | 266 (≈ 128 µg/mL) | 1060 (≈ 512 µg/mL) | 67 (≈ 32.3 µg/mL) | 532 (≈ 256 µg/mL) | 133 (≈ 64 µg/mL) | 17 (≈ 8.19 µg/mL) | 67 (≈ 32.3 µg/mL) | 33 (≈ 15.9 µg/mL)
7 | CCCCCCN1CCN(c2cc3c(cc2F)c(=O)c(-c2csc(N)n2)cn3CC)CC1 | 70 (≈ 32 µg/mL) | 140 (≈ 64.1 µg/mL) | 280 (≈ 128 µg/mL) | 140 (≈ 64.1 µg/mL) | 140 (≈ 64.1 µg/mL) | 560 (≈ 256 µg/mL) | – | 134 (≈ 61.3 µg/mL) | 1120 (≈ 513 µg/mL) | 1120 (≈ 513 µg/mL) | 280 (≈ 128 µg/mL) | 140 (≈ 64.1 µg/mL) | 280 (≈ 128 µg/mL) | 560 (≈ 256 µg/mL) | 1120 (≈ 513 µg/mL) | 70 (≈ 32 µg/mL) | 140 (≈ 64.1 µg/mL)
8 | CCCN1CCN(c2cc3c(cc2F)c(=O)c(-c2csc(N)n2)cn3CC)CC1 | 154 (≈ 64 µg/mL) | 308 (≈ 128 µg/mL) | 308 (≈ 128 µg/mL) | 154 (≈ 64 µg/mL) | 154 (≈ 64 µg/mL) | 308 (≈ 128 µg/mL) | – | 308 (≈ 128 µg/mL) | 308 (≈ 128 µg/mL) | 154 (≈ 64 µg/mL) | 617 (≈ 256 µg/mL) | 154 (≈ 64 µg/mL) | 617 (≈ 256 µg/mL) | 308 (≈ 128 µg/mL) | 308 (≈ 128 µg/mL) | 154 (≈ 64 µg/mL) | 308 (≈ 128 µg/mL)
9 | C=CCN1CCN(c2cc3c(cc2F)c(=O)c(-c2csc(N)n2)cn3CC)CC1 | 77 (≈ 31.8 µg/mL) | 155 (≈ 64.1 µg/mL) | 78 (≈ 32.3 µg/mL) | 19 (≈ 7.86 µg/mL) | 77 (≈ 31.8 µg/mL) | 155 (≈ 64.1 µg/mL) | – | 77 (≈ 31.8 µg/mL) | 77 (≈ 31.8 µg/mL) | 77 (≈ 31.8 µg/mL) | 155 (≈ 64.1 µg/mL) | 155 (≈ 64.1 µg/mL) | 39 (≈ 16.1 µg/mL) | 155 (≈ 64.1 µg/mL) | 77 (≈ 31.8 µg/mL) | 155 (≈ 64.1 µg/mL) | 155 (≈ 64.1 µg/mL)
